Data taken from ChEMBL document CHEMBL3856209, “Novel pyrazolopyridine derivatives as potential angiogenesis inhibitors: Synthesis, biological evaluation and transcriptome-based mechanistic analysis” (Eur J Med Chem, 2016).
Each block holds one compound with its values, some of them ahead of it. Active and inactive are the calls of the source.

Tests used:
HUVEC [1] = experiment: Effect on ITGA2 gene expression in serum-starved HUVEC after 24 hrs by microarray analysis relative to control; assay type: functional, Homo sapiens
Summary of the method: (§1)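 Confluent, serum-starved HUVEC (pooled from 3–5 donors, passage ≤4) treated with 2 μM compound or vehicle with 2.5% FBS for 6 h or 24 h. Total RNA hybridized to Illumina Human-HT12 arrays. Data were background-corrected, vst-transformed and rsn-normalized. Hits called by moderated paired t-test versus DMSO-treated cells, p < 0.05 and log2 fold change >|0.5|.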

HUVEC [2] = experiment: Effect on MBNL2 gene expression in serum-starved HUVEC after 6 hrs by microarray analysis relative to control; assay type: functional, Homo sapiens
Summary of the method: (§2)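 Serum-starved confluent HUVEC (pooled from 3–5 donors, passage ≤4) were treated with 2 μM compound or vehicle in 2.5% FBS for 6 h or 24 h, and total RNA was isolated. Hybridization was on Illumina Human-HT12. Data were processed with bgAdjust, vst and rsn normalization. Changes versus DMSO were called by moderated paired t-test at p < 0.05 and |log2 fold change| > 0.5.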

HUVEC [3] = experiment: Effect on MBNL2 gene expression in serum-starved HUVEC after 24 hrs by microarray analysis relative to control; assay type: functional, Homo sapiens; summary of the method: as §2
[4] = molecular target: Vascular endothelial growth factor receptor 2 (Homo sapiens) (UniProt P35968); experiment: Inhibition of VEGF-165-induced VEGFR2 autophosphorylation at Tyr996 in serum-starved HUVEC at 2 uM preincubated for 2 hrs followed by VEGF-165 induction measured after 5 mins by Western blot analysis; assay type: cell-based
HUVEC [5] = experiment: Effect on MIR181A2HG gene expression in serum-starved HUVEC after 6 hrs by microarray analysis relative to control; assay type: functional, Homo sapiens; summary of the method: as §2
HUVEC [6] = experiment: Effect on RETSAT gene expression in serum-starved HUVEC after 6 hrs by microarray analysis relative to control; assay type: functional, Homo sapiens
HUVEC [7] = experiment: Effect on ABCA1 gene expression in serum-starved HUVEC after 6 hrs by microarray analysis relative to control; assay type: functional, Homo sapiens
Summary of the method: (§3)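 Confluent serum-starved HUVEC (primary, pooled from 3–5 donors, passage ≤4) treated with 2 μM compound or DMSO vehicle in 2.5% FBS for 6 h or 24 h. Total RNA hybridized to Illumina Human-HT12 arrays, background-corrected, vst-transformed and rsn-normalized. Differential expression versus DMSO by moderated paired t-test (p < 0.05, |log2 fold change| > 0.5).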

HUVEC [8] = experiment: Effect on AFAP1L1 gene expression in serum-starved HUVEC after 6 hrs by microarray analysis relative to control; assay type: functional, Homo sapiens; summary of the method: as §3
HUVEC [9] = experiment: Effect on CD14 gene expression in serum-starved HUVEC after 6 hrs by microarray analysis relative to control; assay type: functional, Homo sapiens; summary of the method: as §3
HUVEC [10] = experiment: Effect on CDC25C gene expression in serum-starved HUVEC after 6 hrs by microarray analysis relative to control; assay type: functional, Homo sapiens; summary of the method: as §3
HUVEC [11] = experiment: Effect on CDCA5 gene expression in serum-starved HUVEC after 6 hrs by microarray analysis relative to control; assay type: functional, Homo sapiens
Summary of the method: (§4)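 Serum-starved confluent HUVEC treated with 2 μM compound or DMSO in 2.5% FBS for 6 h or 24 h; RNA hybridized to Illumina Human-HT12 arrays. Data background-corrected, vst-transformed and rsn-normalized. Differential probes called by moderated paired t-test (limma) at p < 0.05 and log2 fold change >|0.5| vs DMSO.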

HUVEC [12] = experiment: Effect on CENPW gene expression in serum-starved HUVEC after 6 hrs by microarray analysis relative to control; assay type: functional, Homo sapiens; summary of the method: as §4
HUVEC [13] = experiment: Effect on DKK1 gene expression in serum-starved HUVEC after 6 hrs by microarray analysis relative to control; assay type: functional, Homo sapiens; summary of the method: as §3
HUVEC [14] = experiment: Effect on FTH1P8 gene expression in serum-starved HUVEC after 6 hrs by microarray analysis relative to control; assay type: functional, Homo sapiens; summary of the method: as §1
HUVEC [15] = experiment: Effect on HLA-DRA gene expression in serum-starved HUVEC after 6 hrs by microarray analysis relative to control; assay type: functional, Homo sapiens
HUVEC [16] = experiment: Effect on ITGB2 gene expression in serum-starved HUVEC after 6 hrs by microarray analysis relative to control; assay type: functional, Homo sapiens
HUVEC [17] = experiment: Effect on KCNAB1 gene expression in serum-starved HUVEC after 6 hrs by microarray analysis relative to control; assay type: functional, Homo sapiens; summary of the method: as §1
HUVEC [18] = experiment: Effect on LDLR gene expression in serum-starved HUVEC after 6 hrs by microarray analysis relative to control; assay type: functional, Homo sapiens; summary of the method: as §2
HUVEC [19] = experiment: Effect on SMC4 gene expression in serum-starved HUVEC after 6 hrs by microarray analysis relative to control; assay type: functional, Homo sapiens
HUVEC [20] = experiment: Effect on TUBB2B gene expression in serum-starved HUVEC after 6 hrs by microarray analysis relative to control; assay type: functional, Homo sapiens
HUVEC [21] = experiment: Effect on VCAM1 gene expression in serum-starved HUVEC after 6 hrs by microarray analysis relative to control; assay type: functional, Homo sapiens
HUVEC [22] = experiment: Effect on CDK1 gene expression in serum-starved HUVEC after 24 hrs by microarray analysis relative to control; assay type: functional, Homo sapiens; summary of the method: as §4
HUVEC [23] = experiment: Effect on CTSH gene expression in serum-starved HUVEC after 24 hrs by microarray analysis relative to control; assay type: functional, Homo sapiens; summary of the method: as §1
HUVEC [24] = experiment: Effect on CYTL1 gene expression in serum-starved HUVEC after 24 hrs by microarray analysis relative to control; assay type: functional, Homo sapiens
Summary of the method: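 Serum-starved confluent HUVEC (primary, pooled from 3–5 donors, passage ≤4) treated with 2 μM test compound or DMSO vehicle (working dilutions ≤0.1% v/v) in presence of 2.5% FBS for 6 h or 24 h; total RNA hybridized to Illumina Human-HT12 arrays; background correction, vst, rsn normalization; moderated paired t-test versus DMSO, thresholds p < 0.05 and log2 fold change >|0.5|.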

HUVEC [25] = experiment: Effect on FUCA1 gene expression in serum-starved HUVEC after 24 hrs by microarray analysis relative to control; assay type: functional, Homo sapiens; summary of the method: as §3
HUVEC [26] = experiment: Effect on IL1RL1 gene expression in serum-starved HUVEC after 24 hrs by microarray analysis relative to control; assay type: functional, Homo sapiens
HUVEC [27] = experiment: Effect on KITLG gene expression in serum-starved HUVEC after 24 hrs by microarray analysis relative to control; assay type: functional, Homo sapiens; summary of the method: as §2
HUVEC [28] = experiment: Effect on MYO10 gene expression in serum-starved HUVEC after 24 hrs by microarray analysis relative to control; assay type: functional, Homo sapiens; summary of the method: as §2
HUVEC [29] = experiment: Effect on PCYT2 gene expression in serum-starved HUVEC after 24 hrs by microarray analysis relative to control; assay type: functional, Homo sapiens
HUVEC [30] = experiment: Effect on RNA5S9 gene expression in serum-starved HUVEC after 24 hrs by microarray analysis relative to control; assay type: functional, Homo sapiens
HUVEC [31] = experiment: Effect on SCD gene expression in serum-starved HUVEC after 24 hrs by microarray analysis relative to control; assay type: functional, Homo sapiens
HUVEC [32] = experiment: Effect on SERPINB2 gene expression in serum-starved HUVEC after 24 hrs by microarray analysis relative to control; assay type: functional, Homo sapiens
HUVEC [33] = experiment: Effect on SQLE gene expression in serum-starved HUVEC after 24 hrs by microarray analysis relative to control; assay type: functional, Homo sapiens
HUVEC [34] = experiment: Effect on TGFBI gene expression in serum-starved HUVEC after 24 hrs by microarray analysis relative to control; assay type: functional, Homo sapiens
[35] = Upregulation of HMGCS1 gene expression in serum-starved HUVEC at 2 uM after 24 hrs by qRT-PCR analysis; assay type: functional, cell-based; settings: Homo sapiens
[36] = Upregulation of SQLE gene expression in serum-starved HUVEC at 2 uM after 24 hrs by qRT-PCR analysis; assay type: functional, cell-based; settings: Homo sapiens

Chain of Vascular endothelial growth factor receptor 2 (Homo sapiens) (P35968 whole entry): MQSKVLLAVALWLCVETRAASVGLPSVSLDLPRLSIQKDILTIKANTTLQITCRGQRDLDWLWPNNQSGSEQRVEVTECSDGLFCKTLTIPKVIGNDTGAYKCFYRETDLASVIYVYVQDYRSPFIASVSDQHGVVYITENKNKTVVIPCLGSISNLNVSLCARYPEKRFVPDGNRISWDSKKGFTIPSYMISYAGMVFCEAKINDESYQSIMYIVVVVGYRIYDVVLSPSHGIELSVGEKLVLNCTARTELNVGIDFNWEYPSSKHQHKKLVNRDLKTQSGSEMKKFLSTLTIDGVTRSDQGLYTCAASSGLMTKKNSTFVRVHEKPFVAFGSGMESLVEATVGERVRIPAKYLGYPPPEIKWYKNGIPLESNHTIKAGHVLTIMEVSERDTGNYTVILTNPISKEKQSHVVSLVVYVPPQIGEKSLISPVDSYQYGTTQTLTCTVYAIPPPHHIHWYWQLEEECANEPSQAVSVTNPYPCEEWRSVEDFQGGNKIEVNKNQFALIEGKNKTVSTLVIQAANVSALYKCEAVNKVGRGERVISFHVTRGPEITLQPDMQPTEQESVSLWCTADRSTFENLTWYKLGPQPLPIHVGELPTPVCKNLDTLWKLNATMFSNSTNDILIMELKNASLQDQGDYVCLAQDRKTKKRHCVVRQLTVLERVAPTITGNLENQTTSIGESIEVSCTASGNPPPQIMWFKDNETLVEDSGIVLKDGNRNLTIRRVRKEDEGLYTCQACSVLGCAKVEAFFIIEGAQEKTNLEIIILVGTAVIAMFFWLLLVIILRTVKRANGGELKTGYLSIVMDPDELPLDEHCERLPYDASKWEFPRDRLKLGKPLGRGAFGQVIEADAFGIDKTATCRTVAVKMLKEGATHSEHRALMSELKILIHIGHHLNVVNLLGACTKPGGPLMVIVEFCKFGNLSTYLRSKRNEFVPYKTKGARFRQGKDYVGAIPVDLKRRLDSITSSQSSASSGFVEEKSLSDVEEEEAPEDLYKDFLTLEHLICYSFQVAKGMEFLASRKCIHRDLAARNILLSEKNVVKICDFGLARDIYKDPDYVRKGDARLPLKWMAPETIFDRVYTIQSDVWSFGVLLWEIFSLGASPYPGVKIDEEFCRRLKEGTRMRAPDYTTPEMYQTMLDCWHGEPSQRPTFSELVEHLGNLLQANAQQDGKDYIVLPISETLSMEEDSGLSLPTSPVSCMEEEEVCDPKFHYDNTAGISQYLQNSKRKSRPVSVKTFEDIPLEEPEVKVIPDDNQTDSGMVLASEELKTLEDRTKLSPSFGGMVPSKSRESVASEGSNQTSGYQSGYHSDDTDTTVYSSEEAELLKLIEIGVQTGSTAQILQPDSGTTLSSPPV

SMILES: COc1ccc(Cn2nc(-c3ccccc3)c3cc(Cl)nc(N4CCNCC4)c32)cc1
- log2FC (HUVEC [1]): -0.0226
- log2FC (HUVEC [2]): 0.2488
- log2FC (HUVEC [3]): 0.526

- inhibition [4]: Active
SMILES: COc1ccc(Cn2nc(-c3ccccc3)c3cc(Nc4ccc(N5CCN(C)CC5)cc4)nc(N4CCNCC4)c32)cc1
- log2FC (HUVEC [5]): -0.0835
- log2FC (HUVEC [6]): 0.0844

SMILES: COc1ccc(Cn2nc(-c3ccccc3)c3cc(Nc4ccc(N5CCN(C)CC5)cc4)nc(N4CCN(C)CC4)c32)cc1
- fold change (FC) (HUVEC [7]): 0.0783
- fold change (FC) (HUVEC [8]): 0.0116
- fold change (FC) (HUVEC [9]): 1.7643
- fold change (FC) (HUVEC [10]): -0.0013
- fold change (FC) (HUVEC [11]): 0.0694
- log2FC (HUVEC [12]): -0.2667
- fold change (FC) (HUVEC [13]): 0.1994
- fold change (FC) (HUVEC [14]): 0.2063
- fold change (FC) (HUVEC [15]): 0.8911
- fold change (FC) (HUVEC [16]): 1.3289
- fold change (FC) (HUVEC [17]): 0.0717
- fold change (FC) (HUVEC [18]): 0.9404
- fold change (FC) (HUVEC [19]): 0.0208
- fold change (FC) (HUVEC [20]): 0.219
- log2FC (HUVEC [21]): 0.1271
- log2FC (HUVEC [22]): -0.5092
- log2FC (HUVEC [23]): -0.6409
- fold change (FC) (HUVEC [24]): 0.5166
- fold change (FC) (HUVEC [25]): -1.0254
- fold change (FC) (HUVEC [26]): -0.5903
- log2FC (HUVEC [27]): 0.5605
- log2FC (HUVEC [28]): 0.507
- log2FC (HUVEC [29]): 0.5377
- log2FC (HUVEC [30]): 0.0013
- log2FC (HUVEC [31]): 1.4341
- log2FC (HUVEC [32]): -0.6601
- log2FC (HUVEC [33]): 1.0535 - 1.1624
- log2FC (HUVEC [34]): -0.9058
- Activity [35]: Active
- Activity [36]: Active
